The structures appear in SMILES notation.

The values that follow come from ChEMBL document CHEMBL1123374, “Comparative pharmacology in the rat of ketamine and its two principal metabolites, norketamine and (Z)-6-hydroxynorketamine” (J Med Chem, 1986).

One data set concerns Rattus norvegicus. In words: Compound was administered to male Sprague-Dawley rats (250-300 g) by intravenous (iv) bolus injection at a dose of 40 mg/kg. It is filed as functional. The essentials:
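Male Sprague-Dawley rats (250-300 g) with right jugular vein catheter, 48 h recovery; 40 mg/kg iv bolus as free base in propylene glycol/ethanol/water (40/10/50) or HCl salt in 0.9% saline; controls given vehicle. Anesthesia duration by loss of righting reflex; locomotor activity by stabilimeter, excitation ended at <2 events per 3 min; mean ± SEM, n = 4.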

Data set [1] in a line: Partition coefficient was expressed as the ratio of the equilibrium concentration in chloroform solvent to that in an equal volume of pH 7.4 aqueous buffer. It is filed as ADME. The procedure, abridged: (§1)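 Compound at 100 µg/mL in organic solvent shaken with equal volume 0.1 M sodium phosphate buffer pH 7.4, 30 min, ambient temperature; phases separated by centrifugation, each quantified by GC against internal standard; coefficient = organic/aqueous concentration ratio; triplicate per solvent, mean ± SEM.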

Data set [2] can be described thus: Partition coefficient was expressed as the ratio of the equilibrium concentration in benzene solvent to that in an equal volume of pH 7.4 aqueous buffer. It is filed as ADME. The essentials:
as §1

Data set [3] can be described thus: Partition coefficient was expressed as the ratio of the equilibrium concentration in n-heptane solvent to that in an equal volume of pH 7.4 aqueous buffer. It is filed as ADME. The essentials:
as §1

Take `NC1(c2ccccc2Cl)CCC[C@@H](O)C1=O` (stereo not given in full): the Duration of anesthesia in the data set on Rattus norvegicus is reported as 0 min. For the same molecule, in the data set with Rattus norvegicus, the “Duration of increase in SLA” value was determined as 0 min. Moreover, the Partition coefficient in data set [1] was 19.4; in data set [2] it was 1.44; in data set [3] it was 0.00963.

For the molecule `CNC1(c2ccccc2Cl)CCCCC1=O` (stereo not given) [KETAMINE], in the data set on Rattus norvegicus, the Duration of anesthesia came out at 7.11 min. Besides, the “Duration of increase in SLA” value with Rattus norvegicus is listed as 24.65 min. The Partition coefficient is on record as 299 in data set [1], 98.6 in data set [2] and 6.36 in data set [3].

Regarding `NC1(c2ccccc2Cl)CCCCC1=O` (stereo not given) [NORKETAMINE], the Duration of anesthesia with Rattus norvegicus is recorded as 3.24 min. Further, the “Duration of increase in SLA” value in the data set on Rattus norvegicus was 7.15 min. Besides, the Partition coefficient in data set [1] was found to be 296; in data set [2], 52.6; in data set [3] it was 1.86.
